The values below come from ChEMBL document CHEMBL3046475, “Inhibition of tobacco bacterial wilt with sulfone derivatives containing an 1,3,4-oxadiazole moiety” (J Agric Food Chem, 2012).

For experiment [1], the system named is Ralstonia solanacearum. The experiment can be described thus: Antibacterial activity against Ralstonia solanacearum assessed as growth inhibition at 500 ug/ml by turbidometer test (beneficial crop tobacco plant). It is filed as functional.
Experiment [2] deals with Ralstonia solanacearum. The experiment can be described thus: Antibacterial activity against Ralstonia solanacearum assessed as growth inhibition at 200 ug/ml by turbidometer test (beneficial crop tobacco plant). It is filed as functional.
The test system of experiment [3] is Ralstonia solanacearum. Put plainly: Antibacterial activity against Ralstonia solanacearum assessed as growth inhibition by turbidometer test (beneficial crop tobacco plant). The class given is functional, organism-based.
The test system of experiment [4] is Ralstonia solanacearum. The experiment can be described thus: Antibacterial activity against Ralstonia solanacearum in tobacco field assessed as inhibition of disease at 540 g/ha measured after 14 days of spraying. It is filed as functional, organism-based. In short, it runs like this:
(§1)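 Field trial with foliar spraying, scored 7, 14 and 21 d after treatment. Disease index = (4W + 3X + 2Y + Y)/4A from the plant disease classification sums. Inhibition % = (CK − PT1)/CK × 100, where CK is an untreated blank field. Statistics by ANOVA.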

Experiment [5] relates to Ralstonia solanacearum. Put plainly: Antibacterial activity against Ralstonia solanacearum in tobacco plant assessed as disease index at 500 ug/ml measured after 14 days of spraying under green house conditions. The class given is functional. In short, it runs like this: (§2)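 Tobacco seedlings were raised by floating cultivation at 25 °C for 30 d, then transplanted at about the three-leaf stage into pots of 500 g soil, one plant per pot. Plants were sprayed with compound solutions. Morbidity and disease index were recorded per a standard disease investigation and classification protocol at 7, 14 and 21 d, with blank and negative controls.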

Experiment [6] relates to Ralstonia solanacearum. Put plainly: Antibacterial activity against Ralstonia solanacearum in tobacco plant assessed as plant morbidity at 500 ug/ml measured after 14 days of spraying under green house conditions. It is filed as functional. Summed up:
as §2

In experiment [7] the test system is Ralstonia solanacearum. The experiment can be described thus: Antibacterial activity against Ralstonia solanacearum in tobacco plant assessed as control efficacy at 500 ug/ml measured after 14 days of spraying under green house conditions. The class given is functional. Summed up:
as §2

The test system of experiment [8] is Ralstonia solanacearum. Put plainly: Antibacterial activity against Ralstonia solanacearum in tobacco field assessed as inhibition of disease at 540 g/ha measured after 7 days of spraying. The class given is functional, organism-based. Summed up:
as §1

Experiment [9] deals with Ralstonia solanacearum. The experiment can be described thus: Antibacterial activity against Ralstonia solanacearum in tobacco plant assessed as plant morbidity at 500 ug/ml measured after 21 days of spraying under green house conditions. The class given is functional. In short, it runs like this:
as §2

Experiment [10] relates to Ralstonia solanacearum. Put plainly: Antibacterial activity against Ralstonia solanacearum in tobacco plant assessed as control efficacy at 500 ug/ml measured after 21 days of spraying under green house conditions. It is filed as functional. Summed up:
as §2

Experiment [11] deals with Ralstonia solanacearum. Put plainly: Antibacterial activity against Ralstonia solanacearum in tobacco plant assessed as control efficacy at 500 ug/ml measured after 7 days of spraying under green house conditions. It is filed as functional. Summed up:
as §2

In experiment [12] the test system is Ralstonia solanacearum. Put plainly: Antibacterial activity against Ralstonia solanacearum in tobacco field assessed as inhibition of disease at 540 g/ha measured after 21 days of spraying. The class given is functional, organism-based. Summed up: as §1
For experiment [13], the system named is Ralstonia solanacearum. Put plainly: Antibacterial activity against Ralstonia solanacearum in tobacco plant assessed as disease index at 500 ug/ml measured after 21 days of spraying under green house conditions. It is filed as functional. In short, it runs like this: as §2
Experiment [14] has as its system Ralstonia solanacearum. The experiment can be described thus: Antibacterial activity against Ralstonia solanacearum in tobacco plant assessed as plant morbidity at 500 ug/ml measured after 7 days of spraying under green house conditions. The class given is functional. In short, it runs like this: as §2
Experiment [15] has as its system Ralstonia solanacearum. Put plainly: Antibacterial activity against Ralstonia solanacearum in tobacco plant assessed as disease index at 500 ug/ml measured after 7 days of spraying under green house conditions. The class given is functional. In short, it runs like this: as §2
The test system of experiment [16] is Ralstonia solanacearum. The experiment can be described thus: Antibacterial activity against Ralstonia solanacearum in tobacco field assessed as inhibition of disease at 405 g/ha measured after 14 days of spraying. The class given is functional. Summed up: as §1
For experiment [17], the system named is Ralstonia solanacearum. The experiment can be described thus: Antibacterial activity against Ralstonia solanacearum in tobacco field assessed as inhibition of disease at 405 g/ha measured after 7 days of spraying. The class given is functional. Summed up: as §1
Experiment [18] concerns Ralstonia solanacearum. The experiment can be described thus: Antibacterial activity against Ralstonia solanacearum in tobacco field assessed as inhibition of disease at 405 g/ha measured after 21 days of spraying. The class given is functional. In short, it runs like this:
as §1

Where [19] appears, read: Ralstonia solanacearum, read-out: EC50.

In brackets after ≈: the same amount, converted by molar mass.

As for `CCS(=O)(=O)c1nnc(-c2ccc(F)cc2F)o1`, the inhibition at 500 µg/mL with Ralstonia solanacearum [1] is 100%. Also, the inhibition at 200 µg/mL with Ralstonia solanacearum [2] turned out to be 92.3%. For the same compound, the EC50 in the experiment on Ralstonia solanacearum [3] (setting [19]) turned out to be 60.3 µg/mL (≈ 220 µM).

`CCS(=O)(=O)c1nnc(-c2ccc(Cl)c([N+](=O)[O-])c2)o1`: in the experiment with Ralstonia solanacearum [1], the inhibition at 500 µg/mL was determined as 46%. The inhibition at 200 µg/mL in the experiment on Ralstonia solanacearum [2] was 17%.

With `CCS(=O)(=O)c1nnc(-c2ccc(C)cc2)o1`, in the experiment on Ralstonia solanacearum [1], the inhibition at 500 µg/mL was determined as 39%. The inhibition at 200 µg/mL in the experiment with Ralstonia solanacearum [2] was determined as 15%.

`CS(=O)(=O)c1nnc(-c2ccc(Cl)c([N+](=O)[O-])c2)o1`: the inhibition at 500 µg/mL in the experiment with Ralstonia solanacearum [1] amounted to 20.1%. Besides, in the experiment with Ralstonia solanacearum [2], the inhibition at 200 µg/mL is 0%.

As for Saisentong, the inhibition in the experiment on Ralstonia solanacearum [4] is 71.1%; in the experiment with Ralstonia solanacearum [8], 61.2%; in the experiment with Ralstonia solanacearum [12] it was 67.3%; in the experiment with Ralstonia solanacearum [1] it was 100%; in the experiment on Ralstonia solanacearum [2], 100%. Besides, the Activity was 40% in the experiment on Ralstonia solanacearum [5]; 73.3% in the experiment with Ralstonia solanacearum [6]; 100% with Ralstonia solanacearum [9]; 78.3% in the experiment with Ralstonia solanacearum [13]; 6.7% in the experiment on Ralstonia solanacearum [14]; 6.7% in the experiment on Ralstonia solanacearum [15]. Further, the Efficacy with Ralstonia solanacearum [7] stood at 59.3%; in the experiment with Ralstonia solanacearum [10] it was 21.7%; with Ralstonia solanacearum [11] it was 92.7%.

On to `COc1ccc(-c2nnc(S(C)(=O)=O)o2)cc1OC`, for which the inhibition at 500 µg/mL in the experiment on Ralstonia solanacearum [1] worked out at 10.1%. In addition, in the experiment with Ralstonia solanacearum [2], the inhibition at 200 µg/mL was 6%.

Consider `CCS(=O)(=O)c1nnc(-c2ccc(F)cc2)o1`, for which the “inhibition (INH)” value in the experiment with Ralstonia solanacearum [16] was found to be 68.8%; with Ralstonia solanacearum [17], 65.3%; with Ralstonia solanacearum [18], 71.9%. The Activity with Ralstonia solanacearum [5] amounted to 40%; in the experiment with Ralstonia solanacearum [6] it was 60%; in the experiment with Ralstonia solanacearum [9] it was 100%; with Ralstonia solanacearum [13] it was 61.7%; in the experiment on Ralstonia solanacearum [14], 13.3%; in the experiment with Ralstonia solanacearum [15], 13.3%. The Efficacy with Ralstonia solanacearum [7] stood at 59.3%; with Ralstonia solanacearum [10], 38.3%; with Ralstonia solanacearum [11] it was 85.5%. Moreover, the inhibition at 500 µg/mL in the experiment on Ralstonia solanacearum [1] is 100%. In addition, in the experiment on Ralstonia solanacearum [2], the inhibition at 200 µg/mL stood at 100%. Moreover, in the experiment with Ralstonia solanacearum [3] (setting [19]), the EC50 came out at 32.1 µg/mL (≈ 125 µM).

With `CCS(=O)(=O)c1nnc(Cc2ccc(Cl)cc2)o1`, the inhibition at 500 µg/mL in the experiment with Ralstonia solanacearum [1] is 31.4%. The inhibition at 200 µg/mL in the experiment with Ralstonia solanacearum [2] worked out at 18.7%.

For `CS(=O)(=O)c1nnc(-c2ccc(F)c(F)c2)o1`, the inhibition at 500 µg/mL in the experiment on Ralstonia solanacearum [1] was determined as 12%. Also, the inhibition at 200 µg/mL in the experiment on Ralstonia solanacearum [2] worked out at 11.1%.

Take `CCS(=O)(=O)c1nnc(-c2ccc(OC)c(OC)c2)o1`: the inhibition at 500 µg/mL in the experiment on Ralstonia solanacearum [1] was determined as 9.3%. Also, the inhibition at 200 µg/mL in the experiment on Ralstonia solanacearum [2] came to 2.8%.

With `CCS(=O)(=O)c1nnc(-c2cccc(F)c2)o1`, in the experiment with Ralstonia solanacearum [1], the inhibition at 500 µg/mL came out at 100%. The inhibition at 200 µg/mL with Ralstonia solanacearum [2] is 100%. For the same compound, the EC50 in the experiment on Ralstonia solanacearum [3] (setting [19]) stood at 47.9 µg/mL (≈ 187 µM).

Consider `CS(=O)(=O)c1nnc(Cc2ccc(Cl)cc2)o1`, for which the inhibition at 500 µg/mL in the experiment with Ralstonia solanacearum [1] came to 31%. In addition, in the experiment with Ralstonia solanacearum [2], the inhibition at 200 µg/mL worked out at 19.2%.

As to `CCS(=O)(=O)c1nnc(-c2ccccc2)o1`, the Activity in the experiment on Ralstonia solanacearum [5] came out at 86.7%; in the experiment with Ralstonia solanacearum [6] it was 100%; with Ralstonia solanacearum [9], 100%; with Ralstonia solanacearum [13], 91.7%; in the experiment with Ralstonia solanacearum [14], 60%; in the experiment with Ralstonia solanacearum [15], 60%. For the same compound, the Efficacy with Ralstonia solanacearum [7] was found to be 12%; in the experiment with Ralstonia solanacearum [10] it was 8.3%; in the experiment on Ralstonia solanacearum [11], 34.6%. Besides, in the experiment with Ralstonia solanacearum [1], the inhibition at 500 µg/mL came out at 100%. In the experiment with Ralstonia solanacearum [2], the inhibition at 200 µg/mL came out at 100%. Further, the EC50 in the experiment with Ralstonia solanacearum [3] (setting [19]) came to 39.8 µg/mL (≈ 167 µM).

For the compound `CS(=O)(=O)c1nnc(-c2ccccc2Br)o1`, the inhibition at 500 µg/mL with Ralstonia solanacearum [1] was determined as 14.2%. In addition, the inhibition at 200 µg/mL in the experiment with Ralstonia solanacearum [2] was determined as 9.9%.

Turning to COPPER HYDROXIDE [listing 1 of 2 here], the Activity with Ralstonia solanacearum [5] was 95%; in the experiment with Ralstonia solanacearum [6], 100%; with Ralstonia solanacearum [9], 100%; in the experiment on Ralstonia solanacearum [13] it was 100%; in the experiment on Ralstonia solanacearum [14] it was 50.3%; in the experiment on Ralstonia solanacearum [15], 53.3%. Besides, the Efficacy came out at 3.4% with Ralstonia solanacearum [7], 0% in the experiment with Ralstonia solanacearum [10] and 41.9% in the experiment on Ralstonia solanacearum [11].

Turning to COPPER HYDROXIDE [listing 2 of 2 here], the concentration for a half-maximal effect (EC50) with Ralstonia solanacearum [3] is 45.9 µg/mL.

For `CCS(=O)(=O)c1nnc(-c2ccc(F)c(F)c2)o1`, the inhibition at 500 µg/mL in the experiment with Ralstonia solanacearum [1] worked out at 52%. The inhibition at 200 µg/mL in the experiment on Ralstonia solanacearum [2] amounted to 46.7%.

The term inhibition denotes how much of the control response was suppressed. As a reminder, the EC50 is the midpoint of the concentration-response curve.
